Source: PubChem
MDM2 E3 inh: inhibitors of human Mdm2 E3 ubiquitin ligase; cell-based MDM2 ubiquitination luciferase reporter, 2 h; 0 = plate control, 100 = twice control, blank-subtracted; signal enhancement, % at 5 µM; actives 0.11% (n = 210,000);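 active = signal enhancement of 30% or more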;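 also: luminescence tracks abundance of the self-degrading MDM2-luciferase fusion protein; higher signal means inhibition of MDM2 E3 ligase activity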
Target sequence (Q00987 whole entry, looked up, the tested form may be a part): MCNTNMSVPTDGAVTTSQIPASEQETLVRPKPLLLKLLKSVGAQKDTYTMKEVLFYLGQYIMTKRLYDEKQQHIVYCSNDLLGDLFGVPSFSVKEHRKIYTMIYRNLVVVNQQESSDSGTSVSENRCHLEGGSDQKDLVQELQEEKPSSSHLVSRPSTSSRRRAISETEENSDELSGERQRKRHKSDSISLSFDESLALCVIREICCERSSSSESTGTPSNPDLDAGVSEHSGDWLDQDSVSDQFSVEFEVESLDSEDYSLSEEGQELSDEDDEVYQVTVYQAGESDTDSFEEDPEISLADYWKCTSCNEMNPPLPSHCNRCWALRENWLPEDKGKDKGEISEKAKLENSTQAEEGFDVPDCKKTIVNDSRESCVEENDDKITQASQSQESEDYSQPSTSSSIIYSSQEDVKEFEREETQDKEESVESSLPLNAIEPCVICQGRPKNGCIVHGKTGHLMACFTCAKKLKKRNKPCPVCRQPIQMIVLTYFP
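Timing – 2 h compound exposure at 37 °C · Assay system – mammalian cells stably expressing self-ubiquitinating, self-degrading MDM2 E3–luciferase fusion · Amount – 2000 cells seeded into each well · Measure – % luminescence enhancement versus blank-corrected plate control mean · Measured by – SteadyLite luminescence, 15 min reagent step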
DTT redox prof: compounds producing H2O2 with reducing agent – biochemical, NIH compound library profiling, artefact control for MLSCN library redox annotation, primary screen; AID 878; activation, % at 10 µM; DTT-dependent redox cycling H2O2, phenol red/HRP absorbance; 100% = 100 µM peroxide control, 0% = buffer; actives 0.03% (n = 200,000);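 active = activation of at least 50% relative to the plate's high and low controls in the primary single-dose screen; inactive = activation below 50%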;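 also: compound incubated with DTT at 0.8 mM final as the reducing agent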
PKD1 kinase inh: inhibitors of human PKD1 kinase; Q15139; PKD1 kinase fluorescence polarization assay; inhibition, % (no concentration beside the values); actives 0.056% (n = 200,000); in the data active = inhibition above about 50%
Cl transport mod: KCC2 (human) Cl- transport modulation. Q9H2X9. KCC2 cells, thallium flux FluoZin-2 fluorescence. B-score of Tl+ flux slope (higher = more flux/activation; lower = inhibition) at 10 µM. actives 2.2% (n = 190,000);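 active = thallium flux slope and its plate-corrected score both differing from the plate sample mean at a set confidence after two filtering rounds, in either direction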;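 also: slope of fluorescence scaled to starting intensity during 10 to 20 s after thallium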
p97 ATPase inh: inhibitors of human p97 ATPase; P55072; recombinant p97 ATPase, Kinase-Glo ATP luminescence, 3 h; inhibition, % at 8 µM; actives 0.42% (n = 220,000); in the data active = inhibition above about 15%;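 also: 0% = DMSO vehicle and 100% = wells lacking enzyme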
ROMK primary: modulators of human ROMK potassium channel; actives 2% (n = 130,000); B-score at 10 µM; P48048; Tet-inducible ROMK, thallium flux fluorescence; actives lie on both sides; AID 1918;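 active = signal ratio slope over the read window, or its plate-corrected B-score, at least 3 SD from the plate mean, either direction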;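 also: B-score of the F/F0 ratio slope over 7 to 12 s after thallium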
ROMK retest: confirmation of human ROMK potassium channel modulators; normalized thallium flux (F/F0 slope) at 10 µM; actives 54% (n = 3,000); shares compounds with ROMK primary; ROMK thallium flux, fluorescence ratio; stronger effect = lower value;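 active = Flux at 10 µM at least 3 SD below or above vehicle control mean in one or both replicates; inconclusive = no clear call, values can overlap the other calls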
* = called active by the depositor; ? = inconclusive; nt = no result given. Only some compounds are listed: those with a hit (about 3.4% of all), similar ones and a draw of the others.

SMILES	MDM2 E3 inh	DTT redox prof	PKD1 kinase inh	Cl transport mod	p97 ATPase inh	ROMK primary	ROMK retest
COc1cccc(OC)c1-c1nn2c(-c3ccco3)nnc2s1	-10	0	-2	-0.8	0	-2.3	nt
CN(C)c1ccc(/C=N/NC(=O)C(O)(c2ccccc2)c2ccccc2)o1	-10	1	-4	nt	-1	nt	nt
C[C@H]1[C@H](C)CC[C@]2(C)CC[C@]3(C)C(=CC[C@@H]4[C@@]5(C)CC[C@@H](O)[C@](C)(C(=O)O)[C@@H]5CC[C@]43C)[C@H]12	2	nt	nt	-0.012	nt	nt	0.081
N#C/C(=C\c1ccccc1Cl)C(=O)NC(=O)Oc1ccccc1	-2	0	-7	-0.94	-4	-4.3*	0.046*
N#C/C(=C\c1ccc(C#N)cc1)C(=O)N1CCCC1	-9	0	-5	-0.085	2	-5.1*	0.04*
COc1cccc(Cn2nnc(C(=O)NCc3ccccc3Cl)c2N)c1	-11	-2	-6	-0.36	0	nt	nt
COc1cc(/C=C(\C#N)C(=O)N2CCOCC2)cc(Br)c1O	-10	0	3	0.19	4	nt	nt
Clc1ccc(-c2csc3ncnc(Cl)c23)cc1	-14	0	3	0.31	2	nt	nt
Cc1ccc(C(=O)NC(=S)Nc2ccc(CN3CCCCC3)cc2)c(C)c1	-1	0	-1	1.8	0	-0.25	nt
O=C(CSCc1cccc(Cl)c1)N1CCN(Cc2ccc3c(c2)OCO3)CC1	-16	0	2	nt	-1	-1.2	nt
COCCCNC(=O)/C(C#N)=C/c1ccc(F)cc1	-2	0	-1	-0.89	3	-3.9*	0.052*
C=CCn1c2ccccc2c2nnc(SCCCn3c(=O)[nH]c4ccccc43)nc21	-20	1	-2	0.071	2	nt	0.065*
O=C(NCC1CCCO1)C1CCN(CC2CCCCC2)CC1 (stereo not given)	-4	-2	-16	0.46	7	nt	nt
Cc1cc(NC(=O)c2ccccc2F)on1	-1	0	-7	-0.21	1	-0.35	nt
CCC(NC(=O)COc1ccc([N+](=O)[O-])cc1)c1ccccc1 (stereo not given)	-5	-1	-1	-2.1	-2	-0.44	nt
CCOc1ccc2nc(NCCCNC(=O)c3cc(OC)c(OC)c(OC)c3)c(C#N)cc2c1	nt	nt	nt	nt	3	nt	0.074
CC(NC(=O)CSc1nnc(-c2cccc(S(=O)(=O)N3CCCCC3)c2)o1)C12CC3CC(CC(C3)C1)C2 (stereo not given)	-20	0	2	-0.4	2	-3.8*	0.066*
O=C(Nc1cccc(Cl)c1)Nc1ccnc(-c2cccnc2)n1	-28	-2	2	-0.76	0	2.4*	0.08
FC(F)(F)c1ccc(Cl)c(-n2c(-c3cc(-c4ccco4)[nH]n3)n[nH]c2=S)c1	-4	nt	nt	0.098	11	nt	nt
Cc1ccn2cc(-c3cccc(NS(C)(=O)=O)c3)nc2c1	-3	0	-2	1.9	6	1.8	nt
CC(=O)/C=C1/C(=O)Nc2ccccc21	-14	-1	11	-0.2	1	-3.8*	0.034*
O=C(CSc1ccc(-c2ccco2)nn1)c1cccc([N+](=O)[O-])c1	-14	0	-1	-2.2	6	-0.92	nt
Cc1ccc(N2CS(=O)(=O)/C(=C/N(C)C)C2=O)cc1	-11	-4	7	0.45	4	nt	0.082
CCC(C)Sc1nc2c(c(=O)[nH]c(=O)n2C)n1CC(O)COc1ccccc1C (stereo not given)	-7	1	-4	0.56	-2	-3.5*	0.066*
COCCn1cnnc1SCC(=O)Nc1cccc(S(=O)(=O)N2CCCCCC2)c1	-2	0	6	-1.7	2	0.19	nt
SMILES	MDM2 E3 inh	DTT redox prof	PKD1 kinase inh	Cl transport mod	p97 ATPase inh	ROMK primary	ROMK retest
O=C1Nc2ccccc2OCc2c1cccc2[N+](=O)[O-]	-21	-1	12	-0.87	8	3.5*	0.1*
Brc1ccc(/C=N/c2nc3ccccc3n2CCN2CCOCC2)cc1	4	0	-6	0.021	1	-1.3	nt
COc1ccc(/C=N/NC(=O)c2cccnc2)cc1COc1ccc([N+](=O)[O-])cc1	-10	nt	nt	-1.5	-2	4.7*	0.091
O=C(Nc1ccc2c(c1)OCO2)c1cc(-c2ccncc2)nc2ccccc12	-21	-1	1	0.076	6	nt	0.068*
COc1cc(C2C(C#N)=C(N)Oc3c2ccc2ccccc32)ccc1OCC(=O)Nc1ccc(C)cc1 (stereo not given)	nt	0	-5	0.31	2	-0.54	nt
CCN(CCCNC(=O)C1CCN(S(=O)(=O)CC)CC1)c1cccc(C)c1	-7	2	-8	0.053	0	nt	nt
O=C(CN1CCN(c2ncccn2)CC1)N1CCCC1	-2	0	-2	0.74	7	0.74	nt
COc1ccc2nc3c(cc2c1)c(NC(=O)c1cccs1)nn3CC(C)C	-11	2	-4	-0.87	2	nt	0.072
COc1ccc(S(=O)(=O)NC(C)C(=O)O)cc1 (stereo not given)	-18	0	-1	-0.062	5	1*	0.074
CCN(CC)S(=O)(=O)c1ccc(Cl)c(C(=O)N2CCc3ccccc32)c1	-28	0	-7	-0.88	-4	0.61	nt
CC(=O)c1sc(NC(=O)c2c(F)cccc2F)nc1-c1ccccc1	-8	0	-5	-0.9	5	-12*	0.078
COc1ccc(S(=O)(=O)N2CCCCC2)cc1C(C)C	-18	2	-2	-0.21	-7	nt	0.053*
O=c1cc(CSc2nnnn2-c2ccccc2)nc2nc[nH]n12	-2	0	-3	0.6	1	0.64	nt
Cc1cn(CC2COC(C)(C)O2)c(=O)[nH]c1=O (stereo not given)	5	-1	0	nt	7	0.81	nt
O=C(c1ccccc1)c1cc(Cl)ccc1N1C(=O)C=CC1=O	3	0	6	-1.7	2	-2.7*	0.062*
Oc1ccc(F)c2cccnc12	-12	0	0	-0.33	-1	-0.46	nt
CCOc1cc(C)c(S(=O)(=O)NC2CC(C)(C)NC(C)(C)C2)cc1C	-7	0	-7	-0.55	2	-3.5*	0.066*
O=C1CSC(c2cccs2)N1c1ccccc1 (stereo not given)	-16	0	5	0.5	3	nt	nt
Cc1nc(-c2cccc3ccccc23)ccc1C(=O)O	-7	0	15	nt	5	0.18	nt
Cc1ccc(NC(=O)COc2ccc(C3SCCS3)cc2)cc1	1	1	-3	0.63	2	-0.17	nt
CCOC(=O)C(NC(=O)c1ccccc1)(Nc1cc(C)on1)C(F)(F)F (stereo not given)	-31	2	-5	-0.23	2	nt	nt
N#C/C(=C\c1ccc(O)c([N+](=O)[O-])c1)C(=O)NCc1ccccc1	-10	-1	-9	0.048	6	1.6	nt
CCOc1cc(/C=N/NC(=O)CN2CCCCC2)ccc1OCc1cccc(Cl)c1	-19	-1	-10	0.64	-2	-4.6*	?
